Assay results collected from several papers.
Protocols differ between the studies behind these lines.
Target: NUAK family SNF1-like kinase 1 (NUAK1, Homo sapiens, UniProt O60285)
Residues used in one study (O60285 1-661): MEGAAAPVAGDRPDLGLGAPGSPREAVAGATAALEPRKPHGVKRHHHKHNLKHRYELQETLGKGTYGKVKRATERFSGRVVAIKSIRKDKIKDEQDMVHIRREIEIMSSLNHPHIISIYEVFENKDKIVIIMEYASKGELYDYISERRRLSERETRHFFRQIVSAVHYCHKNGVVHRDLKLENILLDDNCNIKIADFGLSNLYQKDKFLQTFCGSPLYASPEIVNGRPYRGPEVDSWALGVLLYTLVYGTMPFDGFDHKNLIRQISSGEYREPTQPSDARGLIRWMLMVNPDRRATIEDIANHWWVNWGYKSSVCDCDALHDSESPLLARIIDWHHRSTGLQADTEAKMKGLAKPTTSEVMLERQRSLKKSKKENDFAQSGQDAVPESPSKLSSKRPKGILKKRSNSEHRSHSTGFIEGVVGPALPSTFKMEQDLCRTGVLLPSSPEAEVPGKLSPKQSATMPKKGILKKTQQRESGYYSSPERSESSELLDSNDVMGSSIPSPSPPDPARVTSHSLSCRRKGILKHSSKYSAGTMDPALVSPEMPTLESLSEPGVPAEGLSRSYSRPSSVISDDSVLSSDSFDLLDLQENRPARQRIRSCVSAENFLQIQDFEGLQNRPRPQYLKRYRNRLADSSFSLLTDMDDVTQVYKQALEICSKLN

| SMILES | observed | technique | tested at | remaining binding [%] |
| --- | --- | --- | --- | --- |
| O=C(NCCCN1CCOCC1)c1ccc(Nc2nccc(-c3cc4ccccc4s3)n2)cc1 | binding | competition with immobilised ligand | 1 µM | 13 |
| CCC(=N\O)/C(C)=C/c1ccc(F)cc1 | cell-free assay | competition with immobilised ligand | 1 µM | 100 |
| c1cncc(-c2cccc(Nc3nccc(NC4CCCCC4)n3)c2)c1 | binding | competition with immobilised ligand | 10 µM | 16 |
| O=C1CCc2cc(Nc3cc(OC4CCOCC4)c([N+](=O)[O-])cc3Cl)ccc2N1 | cell-free assay | competition with immobilised ligand | 1 µM | 100 |
| O=C(Nc1c[nH]nc1C(=O)NC1CCNCC1)c1cc(F)cc(F)c1 | binding | competition with immobilised ligand | 1 µM | 76 |
| O=C(c1ccc(Nc2nccc(-c3cc4ccccc4s3)n2)cc1)N1CCC(N2CCCC2)CC1 | binding | competition with immobilised ligand | 1 µM | 22 |
| O=C(NCc1ncc(C(F)(F)F)cc1Cl)c1ccc2c(c1)C1(CCS(=O)(=O)CC1)[C@H](C1CC1)N2S(=O)(=O)c1ccc(F)cc1 | cell-free assay | competition with immobilised ligand | 1 µM | 83 |
| CN(C)c1ncc(F)c(-c2cnn3ncccc23)n1 | binding | – | 1 µM | 100 |
| Nc1ncc2c(n1)-c1c([nH]c3ccc(C#CC4CC4)cc13)CCCC2 | binding | competition with immobilised ligand | 1 µM | 100 |
| C[C@@H]1CCN(c2nccc(-c3cnn4ncccc34)n2)C1 | binding | – | 1 µM | 93 |
| Cn1cc(Cl)c2c(Oc3c(F)cc(Nc4cc(Cl)nc(N)n4)cc3F)ccnc21 | cell-free assay | competition with immobilised ligand | 0.1 µM | 96 |
| CN(C)c1nccc(-c2cnc3ncccn23)n1 | binding | – | 1 µM | 98 |
| CN(C)C(=O)Cn1cc(-c2nc([C@@](C)(c3ccc(-c4cnc(N)nc4)cc3)C3CC3)no2)cn1 | cell-free assay | competition with immobilised ligand | 1 µM | 100 |
| N[C@H]1CCN(c2nccc(-c3cnn4ncccc34)n2)C1 | binding | – | 1 µM | 63 |
| O=C(c1ccc(Nc2ncc(Cl)c(-c3ccc(Cl)s3)n2)cc1)N1CCC(N2CCCC2)CC1 | binding | competition with immobilised ligand | 1 µM | 0.65 |
| COc1ccnn2ncc(-c3ccnc(N(C)C)n3)c12 | binding | – | 1 µM | 82 |
| C[C@H](c1ccnc(Nc2nc3ccc(-c4cc(N(C)C)ncn4)cc3[nH]2)c1)N1CCN(C(=O)CC(F)(F)F)CC1 | cell-free assay | competition with immobilised ligand | 0.1 µM | 93 |
| CC1CCCN1c1nccc(-c2cnn3ncccc23)n1 (stereo not shown) | binding | – | 1 µM | 89 |
| COc1cnc(Nc2cccc(S(N)(=O)=O)c2)nc1N1CCN(c2ccccc2)C(=O)C1 | binding | competition with immobilised ligand | 1 µM | 86 |
